# In ChEMBL document CHEMBL3272255, “Substituted alpah-methylbenzyl and tricyclic arylalkyl lactamimides as inhibitors of blood platelet aggregation” (J Med Chem, 1976):
# Experiments:
# [1] = Antiplatelet activity in human platelet rich plasma assessed as platelet factor-3 release at 300 ug/ml after 20 mins relative to control
# Cavia porcellus [2] = assay: Toxicity in guinea pig assessed as mortality at 300 mg/kg, po measured after third dose; type: organism-based; set-up: dose 300 mg/kg, route oral; settings: in vivo
# Cavia porcellus [3] = assay: Antiplatelet activity in guinea pig assessed as inhibition of 0.8 ug/ml ADP-induced platelet aggregation measured as change in light transmittance at 30 mg/kg, po for 4 days measured at 2 hrs post last dose by aggregometric analysis relative to control; type: functional
# Procedure, shortened: (§1)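 Dosing was oral by stomach tube for 4 days, alongside an untreated control group. Blood was drawn by heart puncture 2 h after the final dose, then citrated PRP was isolated and adjusted for aggregometry. ADP was added in vitro at the stated concentration. The read-out was the maximum increase in light transmittance (ΔT); group means were compared, treated vs control.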
# [4] = Antiplatelet activity in human platelet rich plasma assessed as inhibition of ADP-induced platelet aggregation at 30 ug/ml after 20 mins by aggregometric analysis relative to control; type: functional
# Procedure, shortened: (§2)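 Human blood came from fasting donors who had taken no drugs for 5 days. It was citrated 1:9 with 3.8% sodium citrate. PRP was prepared at 100g for 10 min and PPP at 1500g for 15 min, and PRP was diluted with autologous PPP to 400000 platelets/mm³. Compound or saline control was incubated 20 min at 37°, then ADP was added at 2 μg/ml final. Percent inhibition was calculated from maximal ΔT, test vs control.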
# Cavia porcellus [5] = assay: Antiplatelet activity in guinea pig assessed as inhibition of 0.45 ug/ml ADP-induced platelet aggregation measured as area between aggregation curve and baseline transmittance at 30 mg/kg, po for 4 days measured at 2 hrs post last dose by aggregometric analysis relative to control; type: functional
# Procedure, shortened: (§3)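 Guinea pigs were dosed by stomach tube at the stated dose daily for 4 days, with an untreated control group kept in parallel. Blood was taken by heart puncture 2 h after the last dose, and citrated PRP was isolated and adjusted. ADP was added in vitro. Total response was the area between the aggregation curve and baseline transmittance over 5 min, measured by planimeter. Percent inhibition came from group-average total response, treated vs control.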
# Cavia porcellus [6] = assay: Antiplatelet activity in guinea pig assessed as inhibition of 0.8 ug/ml ADP-induced platelet aggregation measured as area between aggregation curve and baseline transmittance at 100 mg/kg, po for 4 days measured at 2 hrs post last dose by aggregometric analysis relative to control; type: functional
# Procedure, shortened: as §3
# [7] = Antiplatelet activity in human platelet rich plasma assessed as inhibition of ADP-induced platelet aggregation at 10 ug/ml after 20 mins by aggregometric analysis relative to control; type: functional
# Procedure, shortened: as §2
# Cavia porcellus [8] = assay: Antiplatelet activity in guinea pig assessed as 0.45 ug/ml ADP-induced platelet aggregation measured as change in light transmittance at 100 mg/kg, po for 4 days measured at 2 hrs post last dose by aggregometric analysis
# [9] = Antiplatelet activity in human platelet rich plasma assessed as inhibition of ADP-induced platelet aggregation at 100 ug/ml after 20 mins by aggregometric analysis relative to control; type: functional
# Procedure, shortened: as §2
# Cavia porcellus [10] = assay: Antiplatelet activity in guinea pig assessed as inhibition of 0.45 ug/ml ADP-induced platelet aggregation measured as area between aggregation curve and baseline transmittance at 100 mg/kg, po for 4 days measured at 2 hrs post last dose by aggregometric analysis relative to control; type: functional
# Procedure, shortened: as §3
# Cavia porcellus [11] = assay: Antiplatelet activity in guinea pig assessed as inhibition of 0.8 ug/ml ADP-induced platelet aggregation measured as area between aggregation curve and baseline transmittance at 30 mg/kg, po for 4 days measured at 2 hrs post last dose by aggregometric analysis relative to control; type: functional
# Procedure, shortened: as §3
# Cavia porcellus [12] = assay: Antiplatelet activity in guinea pig assessed as inhibition of 0.8 ug/ml ADP-induced platelet aggregation measured as change in light transmittance at 100 mg/kg, po for 4 days measured at 2 hrs post last dose by aggregometric analysis relative to control; type: functional
# Procedure, shortened: as §1
# [13] = Antiplatelet activity in human platelet rich plasma assessed as inhibition of platelet factor-3 release at 100 ug/ml after 20 mins relative to control; type: functional
# Procedure, shortened: (§4)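 Test compound solution was incubated in human citrated PRP at 37° for 20 min. PF3 activity was then measured by a modified Stypven test, with plasma diluted 1:10.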
# Cavia porcellus [14] = assay: Antiplatelet activity in guinea pig assessed as inhibition of 0.45 ug/ml ADP-induced platelet aggregation measured as change in light transmittance at 30 mg/kg, po for 4 days measured at 2 hrs post last dose by aggregometric analysis relative to control; type: functional
# Procedure, shortened: as §1
# [15] = Antiplatelet activity in human platelet rich plasma assessed as inhibition of platelet factor-3 release at 30 ug/ml after 20 mins relative to control; type: functional
# Procedure, shortened: as §4
SMILES,%max [1] [%],inhibition at 30 µg/mL [4] [%],inhibition at 10 µg/mL [7] [%],inhibition at 100 µg/mL [9] [%],%max [13] [%],further results
CC(/N=C1/CCCCCN1)c1cccc2ccccc12.Cl (stereo not drawn),0.037,46,0,70,0.003,Activity (Cavia porcellus [2]): Toxic; ΔT % at 30 mg/kg (Cavia porcellus [3]): 29%; inhibition in vivo at 30 mg/kg (Cavia porcellus [5]): 33%; inhibition in vivo at 100 mg/kg (Cavia porcellus [6]): 0%; ΔT % at 100 mg/kg (Cavia porcellus [8]): 7.1%; inhibition in vivo at 100 mg/kg (Cavia porcellus [10]): 0%; inhibition in vivo at 30 mg/kg (Cavia porcellus [11]): 0%; ΔT % at 100 mg/kg (Cavia porcellus [12]): 21.6%; ΔT % at 30 mg/kg (Cavia porcellus [14]): 7%
CCCCCCCCCCCCCc1ccc(C(C)/N=C2\CCCCCN2)cc1 (stereo not drawn),–,33,16,100,–,–
CCCCCCCCCCCCOc1ccc(C(C)/N=C2\CCCCCN2)cc1 (stereo not drawn),–,–,–,64,–,–
CC(/N=C1\CCCCCN1)c1ccc(C2CCCCC2)cc1.Cl (stereo not drawn),0.62,31,9,100,0.004,–
CC(/N=C1\CCCCCN1)c1ccc(-c2ccccc2)cc1.Cl (stereo not drawn),0.76,44,0,100,0.04,–
CC(/N=C1\CCCCCN1)c1ccc(CCc2ccccc2)cc1.Cl (stereo not drawn),0.91,37,8,78,0.013,%max [15]: 0%
CC(/N=C1\CCCN1C)c1ccc(CCc2ccccc2)cc1 (stereo not drawn),–,29,–,100,–,–
CC(/N=C1\CCCCCN1)c1ccc(C=C(c2ccccc2)c2ccccc2)cc1.Cl (stereo not drawn),2.3,21,0,100,0.23,–
CC(/N=C1\CCCCCN1)c1ccc(C=C2c3ccccc3-c3ccccc32)cc1.Cl (stereo not drawn),0.42,38,6,100,0.02,–
CC(/N=C1\CCCCCN1)c1ccc(Oc2ccccc2)cc1.Cl (stereo not drawn),0.26,25,15,100,0.01,ΔT % at 30 mg/kg (Cavia porcellus [3]): 42.2%; inhibition in vivo at 30 mg/kg (Cavia porcellus [5]): 53%; inhibition in vivo at 100 mg/kg (Cavia porcellus [6]): 8%; ΔT % at 100 mg/kg (Cavia porcellus [8]): 17.7%; inhibition in vivo at 100 mg/kg (Cavia porcellus [10]): 29%; inhibition in vivo at 30 mg/kg (Cavia porcellus [11]): 38%; ΔT % at 100 mg/kg (Cavia porcellus [12]): 49%; ΔT % at 30 mg/kg (Cavia porcellus [14]): 24.4%
CC(/N=C1\CCCCCN1)c1ccccc1OCCc1ccccc1 (stereo not drawn),–,30,11,81,–,–
CC(/N=C1\CCCCCN1)c1ccc(OCCCc2ccccc2)cc1 (stereo not drawn),–,–,–,74,–,–
CC(/N=C1\CCCCCN1)c1ccc(OCCCOc2ccccc2)cc1 (stereo not drawn),–,14,0,100,–,–
CC(/N=C1\CCCN1)c1cccc(OCCCCOc2ccccc2)c1 (stereo not drawn),–,16,0,100,–,–
CC(/N=C1\CCCCCN1)c1cc(C(C)(C)C)cc2c1CCC2(C)C (stereo not drawn),–,22,0,100,–,–
Cc1cc2c(cc1C(C)/N=C1\CCCCCN1)C(C)(C)CCC2(C)C (stereo not drawn),–,–,–,77,–,–
CC(/N=C1\CCCCCN1)c1ccc2c(c1)Cc1ccccc1-2.Cl (stereo not drawn),1.5,43,0,100,0.06,–
CC(/N=C1\CCCCCCCN1)c1ccc2c(c1)Cc1ccccc1-2 (stereo not drawn),–,62,6,100,–,–
CC(/N=C1\CCCCCN1)c1ccc2c(ccc3ccccc32)c1.Cl (stereo not drawn),2.6,43,4,100,0.06,–
CC(/N=C1\CCCN1)c1ccc2oc3ccccc3c2c1 (stereo not drawn),–,42,10,100,–,–
CC(/N=C1\CCCCCN1)c1ccc2oc3ccccc3c2c1 (stereo not drawn),–,–,–,67,–,–
CC(/N=C1\CCCCCN1)c1ccc2sc3ccccc3c2c1.Cl (stereo not drawn),0.18,52,2,100,0.013,ΔT % at 30 mg/kg (Cavia porcellus [3]): 43.6%; inhibition in vivo at 30 mg/kg (Cavia porcellus [5]): 0%; inhibition in vivo at 100 mg/kg (Cavia porcellus [6]): 0%; ΔT % at 100 mg/kg (Cavia porcellus [8]): 32%; inhibition in vivo at 100 mg/kg (Cavia porcellus [10]): 0%; inhibition in vivo at 30 mg/kg (Cavia porcellus [11]): 3%; ΔT % at 100 mg/kg (Cavia porcellus [12]): 53.6%; ΔT % at 30 mg/kg (Cavia porcellus [14]): 20.4%
O=C(CO)OC(CC1CCCCN1)c1ccc(C=C2c3ccccc3-c3ccccc32)cc1 (stereo not drawn),0.747,28,1,99,0.162,%max [15]: 0.003%
CCN(CC)CCN(CC(O)c1ccccc1)c1cc(Cl)ccc1Cl (stereo not drawn),0.52,10,–,62,0.1,–
